Test [1] in a line: Activity at synthetic biotin-RNA pseudoknot assessed as increase in -1 ribosomal frameshifting efficiency at 250 uM by dual luciferase assay. In outline: (§1)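 Biotin-pseudoknot template ligated into dual luciferase vector (XhoI/SpeI). Coupled transcription/translation in rabbit reticulocyte lysate with compounds at 250 μM in DMSO; DMSO control. Frameshift efficiency from SDS–PAGE band quantification (100 vs 40 kDa, PhosphorImager) or dual luciferase firefly/Renilla ratio, 10 s reads; fold change = efficiency with compound / without; triplicate runs.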

Test [2] is described as follows: Activity at synthetic biotin-RNA pseudoknot assessed as increase in -1 ribosomal frameshifting efficiency at 250 uM by rabbit reticulocyte based transcription/translation-coupled assay. The essentials:
as §1

Test [3] concerns Pea enation mosaic virus-1. The test can be described thus: Activity at PEMV RNA pseudoknot assessed as increase in -1 ribosomal frameshifting efficiency at 250 uM by SDS-PAGE based transcription/translation-coupled assay. In outline:
(§2)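 Template carries PEMV pseudoknot in place of biotin-pseudoknot in dual luciferase vector. In vitro TNT-coupled transcription/translation in rabbit reticulocyte lysate, compounds in DMSO (DMSO control). Read-out by SDS–PAGE autoradiography, frameshift (100 kDa) vs non-frameshift (40 kDa) products quantified by PhosphorImager, or by dual luciferase (firefly then Renilla, 10 s each, ratio); luciferase values mean of triplicates.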

For another test, the system named is HEK293. Kind of test: Activity at synthetic biotin-RNA pseudoknot assessed as increase in -1 ribosomal frameshifting efficiency in human HEK293 cells at 250 uM by transcription/translation-coupled assay. The class given is cell-based. The essentials: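 HEK 293 in DMEM, 10% FBS, 1% pen-strep, seeded to 40% confluence, transfected with biotin-pseudoknot dual luciferase construct (50 ng DNA, JetPEI) for 18 h, then compound in DMSO added for a further 18 h. Passive lysis 30 min at room temperature, protein normalised by Bradford (50 μg), firefly/Renilla luciferase ratio read.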

A short description of test [4]: Activity at synthetic biotin-RNA pseudoknot assessed as increase in -1 ribosomal frameshifting efficiency by rabbit reticulocyte based transcription/translation-coupled assay. In outline: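 Concentration series 25 nM to 250 μM in rabbit reticulocyte TNT-coupled assay with biotin-pseudoknot template; biotin at 250 μM as comparator. Frameshifting % from SDS–PAGE autoradiogram, frameshift (100 kDa) vs non-frameshift (40 kDa) protein.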

The test system of test [5] is Pea enation mosaic virus-1. The test can be described thus: Activity at PEMV RNA pseudoknot assessed as increase in -1 ribosomal frameshifting efficiency at 250 uM by dual luciferase based transcription/translation-coupled assay. The essentials: as §2

Molecules are shown by their SMILES. Calls of active or inactive are those of the source. The calls are words filed in the database; no cut-off is given here.

For 6 compounds, Activity results are on record in ChEMBL document CHEMBL1144703, “Identification of novel ligands for the RNA pseudoknot that regulate -1 ribosomal frameshifting” (Bioorg Med Chem, 2008).

Turning to `CSc1ccccc1NC(=O)NCC(=O)OCc1ccccc1`, the outcome in test [1] was Active.

For `CCOC(=O)c1cccc(NC(=O)N2CCCN2C(=O)c2cccnc2SCCCC#N)c1`, the result in test [1] was Active. `CCOC(=O)N1CCN(C(=O)Nc2ccccc2SC)CC1`: in test [1], the result was Active.

In the case of `COC(=O)C(CCCCNC(=O)Nc1cc(F)ccc1F)NS(=O)(=O)c1ccc(C)cc1` (stereo unspecified), the Activity in test [2] was 13.7%; in test [3], 7.6%; with HEK293 it was 8.05%; in test [4], “Dose-dependent effect”; in test [1] it was 18.1%. For the same compound, the outcome in test [5] was inactive.

Regarding `CCOC(=O)C(CSCc1ccccc1)NC(=O)Nc1ccc(SC)cc1` (stereo unspecified), the result in test [1] was Active. Still for that read-out and setting: in the case of `COC(=O)c1cc(NC(=O)NCCSCc2ccccc2)cc(C(=O)OC)c1` it was “Active”.
